Results reported in ChEMBL document CHEMBL4130374, “Discovery of 9H-purins as potential tubulin polymerization inhibitors: Synthesis, biological evaluation and structure-activity relationships” (Eur J Med Chem, 2017).

Legend:
[1] = tested on: AGS; assay: Antiproliferative activity against human AGS cells after 48 hrs by MTT assay; type: functional
In short: (§1)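 Log-phase cells, harvested by trypsinization, seeded 24 h, then exposed to a range of compound concentrations for 48 h. Culture in RPMI 1640 with 4% FBS, penicillin/streptomycin, 37°C, 5% CO2. DMSO below 1% final; 5-Fu as positive control. Readout is MTT (0.5 mg/mL, 4 h), formazan dissolved in DMSO, absorbance at 570 nm. GI50 = 50% growth inhibition versus untreated cells; means ± SD of at least two independent experiments.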

[2] = tested on: K562; assay: Antiproliferative activity against human K562 cells after 48 hrs by MTT assay; type: functional; conditions: K562, 48 h; in short: as §1
[3] = tested on: Tubulin (Sus scrofa); assay: Inhibition of pig brain tubulin polymerization at 10 uM by spectrophotometry relative to control
[4] = tested on: SH-SY5Y; assay: Antiproliferative activity against human SH-SY5Y cells after 48 hrs by MTT assay; type: functional; in short: as §1
[5] = Cytotoxicity against mouse HT22 cells after 48 hrs by MTT assay; type: cell-based, HT-22
In short: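 MTT readout after 48 h exposure; CC50 is the 50% cytotoxic concentration, mean of three repeated experiments.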

[6] = Selectivity index, ratio of GI50 for mouse HT22 cells to GI50 for human SH-SY5Y cells; type: toxicity; conditions: HT22 cells and SH-SY5Y cells, read-out: RatioGI50
[7] = Selectivity ratio of GI50 for human K562 cells to GI50 for human SH-SY5Y cells; type: functional
[8] = Selectivity ratio of GI50 for human AGS cells to GI50 for human SH-SY5Y cells; type: functional
[9] = tested on: SH-SY5Y; assay: Potency index, ratio of 5-Fu GI50 to test compound GI50 for human SH-SY5Y cells; type: functional

GI50 [1] | GI50 [2] | inhibition [3] | GI50 [4] | SMILES | CC50 at 48 h [5] | selectivity ratio [6] | RatioGI50 [7] | RatioGI50 [8] | RatioGI50 [9]
11 µM | 7 µM | 22% | 5.5 µM | COc1ccc(Cn2cnc3c(Cl)nc(Cl)nc32)cc1OC |  |  |  |  | 
> 50 µM | > 50 µM |  | > 100 µM | COc1cc(Cn2cnc3c(Cl)ncnc32)cc(OC)c1OC |  |  |  |  | 
3.8 µM | 4.6 µM | 13% | 1.7 µM | COc1cc(Cn2cnc3c(Cl)nc(Cl)nc32)cc(OC)c1 | > 100 µM |  |  |  | 
> 100 µM | > 100 µM | 20% | 0.26 µM | COc1ccc(N(C)c2ncnc3c2ncn3Cc2cc(OC)c(OC)c(OC)c2)cc1 | 23 µM | 88 | >230 | >230 | 46
> 100 µM | > 100 µM |  | 31 µM | COc1ccc(Cn2cnc3c(N(C)c4ccc(OC)cc4)nc(Cl)nc32)cc1 |  |  |  |  | 
> 100 µM | > 100 µM | 18% | 0.43 µM | COc1ccc(N(C)c2ncnc3c2ncn3Cc2ccc(OC)c(OC)c2)cc1 | > 100 µM | 230 | >230 | >230 | 28
> 100 µM | > 100 µM |  | 27 µM | COc1ccc(Cn2cnc3c(N(C)c4ccc(OC)cc4)ncnc32)cc1 |  |  |  |  | 
69 µM | 42 µM |  | > 100 µM | COc1ccc(N(C)c2nc(Cl)nc3c2ncn3Cc2cc(OC)cc(OC)c2)cc1 |  |  |  |  | 
> 100 µM | > 100 µM |  | > 100 µM | COc1ccc(N(C)c2ncnc3c2ncn3C)cc1 |  |  |  |  | 
9.4 µM | 4.3 µM | 13% | 9.6 µM | COc1cc(Cn2cnc3c(Cl)nc(Cl)nc32)cc(OC)c1OC |  |  |  |  | 
> 100 µM | > 100 µM |  | > 100 µM | COc1cc(Cn2cnc3c(Cl)ncnc32)cc(OC)c1 |  |  |  |  | 
